Results taken from ChEMBL document CHEMBL4706740, “Structure-Activity Study of Nitazoxanide Derivatives as Novel STAT3 Pathway Inhibitors” (ACS Med Chem Lett, 2021).

Tests used:
[1] = molecular target: Signal transducer and activator of transcription 3 (Homo sapiens) (UniProt P40763); assay: Inhibition of IL-6 induced STAT3 transcriptional activity in human HEK-Blue IL-6 cells assessed as secreted embryonic alkaline phosphatase reporter gene expression at 10 uM by microplate reader; assay type: cell-based
Method in brief: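 Single-concentration screen in HEK-Blue IL-6 cells: % inhibition of the SEAP reporter read-out of STAT3 pathway activity, with viability checked by MTT in parallel. Values are averages of three independent experiments.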

[2] = Cytotoxicity against human HeLa cells assessed as inhibition of cell viability at 10 uM measured after 48 hrs by MTT assay; assay type: cell-based; settings: read-out: INH
[3] = Half life in Sprague-Dawley rat at 25 mg/kg, IG; assay type: ADME, organism-based; settings: in vivo, po
Method in brief: (§1)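 Rats, n = 3 per group, received a single dose either intragastrically (25 mg/kg) or intravenously (5 mg/kg). Plasma concentration–time curves were used to derive t1/2α, t1/2β, Vd/F, CL/F, AUC0–∞, Tmax and Cmax. Absolute oral bioavailability was calculated from the ig and iv data.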

[4] = Half life in Sprague-Dawley rat at 5 mg/kg, iv; assay type: ADME, organism-based; settings: in vivo; method in brief: as §1
[5] = Elimination Half life in Sprague-Dawley rat at 25 mg/kg, IG; assay type: ADME, organism-based; settings: in vivo, po, read-out: beta t1/2 (converted); method in brief: as §1
[6] = Elimination Half life in Sprague-Dawley rat at 5 mg/kg, iv; assay type: ADME, organism-based; settings: in vivo, read-out: beta t1/2 (converted); method in brief: as §1
[7] = Apparent volume of distribution in Sprague-Dawley rat at 25 mg/kg, IG; assay type: ADME, organism-based; settings: in vivo, po
[8] = Apparent volume of distribution in Sprague-Dawley rat at 5 mg/kg, iv; assay type: ADME, organism-based; settings: in vivo; method in brief: as §1
[9] = Apparent oral clearance in Sprague-Dawley rat at 25 mg/kg, IG; assay type: ADME, organism-based; settings: in vivo, read-out: CL/F (converted); method in brief: as §1
[10] = AUC (0 to infinity) in Sprague-Dawley rat at 25 mg/kg, IG; assay type: ADME, organism-based; design: route […], time infinity, dose 25 mg/kg; settings: in vivo, po; method in brief: as §1
[11] = AUC (0 to infinity) in Sprague-Dawley rat at 5 mg/kg, iv; assay type: ADME, organism-based; design: route intravenous, time infinity, dose 5 mg/kg; settings: in vivo; method in brief: as §1
[12] = Tmax in Sprague-Dawley rat at 25 mg/kg, IG; assay type: ADME, organism-based; settings: in vivo, po
[13] = Cmax in Sprague-Dawley rat at 25 mg/kg, IG; assay type: ADME, organism-based; design: route […], dose 25 mg/kg; settings: in vivo, po; method in brief: as §1
[14] = Cmax in Sprague-Dawley rat at 5 mg/kg, iv; assay type: ADME, organism-based; design: route intravenous, dose 5 mg/kg; settings: in vivo; method in brief: as §1
[15] = Absolute bioavailability in Sprague-Dawley rat at 25 mg/kg, IG; assay type: ADME, organism-based; settings: in vivo, po; method in brief: as §1
HeLa = assay: Cytotoxicity against human HeLa cells assessed as inhibition of cell viability measured after 48 hrs by MTT assay; assay type: functional, cell-based
Method in brief: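 Growth was read by MTT assay and IC50 taken from dose–response curves. Values are averages of three independent experiments.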

[16] = Cytotoxicity against human HEK 293T cells assessed as cell growth inhibition at 50 uM measured after 48 hrs by MTT assay; assay type: cell-based
[17] = Cytotoxicity against human HEK 293T cells assessed as cell growth inhibition at 10 uM measured after 48 hrs by MTT assay; assay type: cell-based

Sequence of Signal transducer and activator of transcription 3 (Homo sapiens) (P40763 whole entry): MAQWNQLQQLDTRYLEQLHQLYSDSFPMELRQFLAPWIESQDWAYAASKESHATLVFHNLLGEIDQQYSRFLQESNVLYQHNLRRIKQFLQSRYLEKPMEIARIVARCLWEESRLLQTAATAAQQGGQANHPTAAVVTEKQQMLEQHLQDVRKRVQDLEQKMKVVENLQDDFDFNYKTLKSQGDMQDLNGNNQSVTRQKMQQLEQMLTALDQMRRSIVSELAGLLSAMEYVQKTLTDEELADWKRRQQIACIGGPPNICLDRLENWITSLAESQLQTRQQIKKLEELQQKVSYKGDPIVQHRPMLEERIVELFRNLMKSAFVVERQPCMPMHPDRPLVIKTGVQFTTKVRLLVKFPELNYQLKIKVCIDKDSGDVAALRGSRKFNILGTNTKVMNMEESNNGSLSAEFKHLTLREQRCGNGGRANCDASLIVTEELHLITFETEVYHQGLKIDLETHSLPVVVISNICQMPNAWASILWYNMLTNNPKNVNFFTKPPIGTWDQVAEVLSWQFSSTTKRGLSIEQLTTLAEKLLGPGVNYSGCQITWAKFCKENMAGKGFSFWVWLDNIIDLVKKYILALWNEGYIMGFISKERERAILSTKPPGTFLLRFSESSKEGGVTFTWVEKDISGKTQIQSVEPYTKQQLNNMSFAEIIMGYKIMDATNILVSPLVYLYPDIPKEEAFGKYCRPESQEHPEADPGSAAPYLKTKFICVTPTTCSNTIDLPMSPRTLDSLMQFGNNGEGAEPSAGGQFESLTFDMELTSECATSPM

`O=C(Nc1ncc([N+](=O)[O-])s1)c1ccccc1Br` showed an inhibition [1] of 25.1% and a cytotoxicity at 48 h, 10 µM [2] of -10.1%.
Molecule `O=C(Nc1ncc([N+](=O)[O-])s1)c1ccc(C(F)(F)F)cc1` has a half-life [3] of 1.9 h, a half-life [4] of 3.6 min and a half-life [5] of 11.1 h. The half-life [6] was 2.3 h, the Vd/F [7] was 0.5 L/kg and the Vd/F [8] was 0.5 L/kg. It also gave a CL/F [9] of 0.05 L/h/kg, an AUC(0-inf) [10] of 391 µg·h/mL and an AUC(0-inf) [11] of 89.4 µg·h/mL. For the same molecule, the Tmax [12] was 4 h, the Cmax [13] was 20.7 µg/mL and the Cmax [14] was 28.1 µg/mL. The bioavailability [15] was 87.4%.
`O=C(Nc1ncc([N+](=O)[O-])s1)c1ccc(N2CCOCC2)cc1` showed an inhibition [1] of 9% and a cytotoxicity at 48 h, 10 µM [2] of 50.6%.
With `C#CCN(C(=O)c1ccc(C(F)(F)F)cc1)c1ncc([N+](=O)[O-])s1` the inhibition [1] was 9.1%.
Molecule `CC(C)(C)c1ccc(C(=O)Nc2ncc([N+](=O)[O-])s2)cc1` has an inhibition [1] of 43.7%.
In the case of `CN1CCN(c2ccc(C(=O)Nc3ncc([N+](=O)[O-])s3)cc2)CC1`, the inhibition [1] is reported as -3.3%.
Molecule `COc1ccc(C(=O)Nc2ncc([N+](=O)[O-])s2)cc1` has an inhibition [1] of 14.9%.
`CS(=O)(=O)c1ccc(C(=O)Nc2ncc([N+](=O)[O-])s2)cc1` gave an inhibition [1] of 5.3%.
`Cc1ccccc1C(=O)Nc1ncc([N+](=O)[O-])s1` gave an inhibition [1] of 36.4%.
For `NS(=O)(=O)c1ccc(C(=O)Nc2ncc([N+](=O)[O-])s2)cc1`, the inhibition [1] was -9.7%.
`O=C(Nc1ncc([N+](=O)[O-])s1)c1ccc(O)c(O)c1` showed an inhibition [1] of 26.7%.
In the case of `O=C(Nc1ncc([N+](=O)[O-])s1)c1ccc(O)cc1`, the inhibition [1] is reported as 20.9%.
In the case of `O=C(Nc1ncc([N+](=O)[O-])s1)c1ccc(O)cc1O`, the inhibition [1] is reported as 15.5%.
In the case of `O=C(Nc1ncc([N+](=O)[O-])s1)c1ccc(S(=O)(=O)Nc2ccccc2)cc1`, the inhibition [1] is reported as 9%.
In the case of `O=C(Nc1ncc([N+](=O)[O-])s1)c1cccc(O)c1`, the inhibition [1] is reported as 28.5%.
Work on `O=C(Nc1ncc([N+](=O)[O-])s1)c1ccccc1` yielded an inhibition [1] of 35.5%.
Molecule `O=C(Nc1ncc([N+](=O)[O-])s1)c1ccccc1Cl` has an inhibition [1] of 23%.
In the case of `O=C(Nc1ncc([N+](=O)[O-])s1)c1ccccc1F`, the inhibition [1] is reported as 22.1%.
In the case of `O=C(Nc1ncc([N+](=O)[O-])s1)c1ccccc1[N+](=O)[O-]`, the inhibition [1] is reported as 19%.
Molecule `O=C(Nc1ncc([N+](=O)[O-])s1)c1ccccc1O` [TIZOXANIDE] has a cytotoxicity at 48 h, 10 µM [2] of 12.7%, an IC50 (HeLa) of 29.8 µM and an inhibition at 48 h, 50 µM [16] of 21.6%. It also gave an inhibition at 48 h, 10 µM [17] of -5.7%.
In the case of `C[C@H](NC(=O)/C(C#N)=C/c1cccc(Br)n1)c1ccccc1` [WP 1066], the IC50 (HeLa) is reported as 4.2 µM, the inhibition at 48 h, 50 µM [16] is reported as 97.2% and the inhibition at 48 h, 10 µM [17] is reported as 79.9%.
